Measured values: publication PMC9486128 (The Journal of Biological Chemistry, 2022)
Numbering of substitutions follows the chain as printed. Several values for one entry are separate records, joined by “and”; a condition that tells them apart may be missing. Equal values may be shown once.

Columns and labels:
[1] = target: T1, SmHDAC8 (Schistosoma mansoni, UniProt A5H660); test: SmHDAC8 enzymatic activity inhibition; assay type: biochemical; conditions: for enhancement in potency toward SmHDAC8: NF2883 with respect to NF2453, NF2889 with respect to NF2452
T1 sequence (A5H660 1-440): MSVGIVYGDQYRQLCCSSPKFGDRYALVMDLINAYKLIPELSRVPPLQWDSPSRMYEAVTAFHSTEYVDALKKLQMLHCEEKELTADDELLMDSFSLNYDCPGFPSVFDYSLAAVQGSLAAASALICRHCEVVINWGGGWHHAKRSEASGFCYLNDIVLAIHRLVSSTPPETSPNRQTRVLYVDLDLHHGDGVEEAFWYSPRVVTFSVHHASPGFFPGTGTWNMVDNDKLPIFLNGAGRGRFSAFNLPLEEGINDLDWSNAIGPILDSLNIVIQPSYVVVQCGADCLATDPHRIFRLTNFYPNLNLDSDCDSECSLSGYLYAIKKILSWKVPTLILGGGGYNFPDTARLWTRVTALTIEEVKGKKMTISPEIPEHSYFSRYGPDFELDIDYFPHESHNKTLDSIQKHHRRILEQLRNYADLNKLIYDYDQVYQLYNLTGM

[2] = target: T2, hHDAC8 (Homo sapiens, UniProt Q9BY41); test: hHDAC8 enzymatic activity inhibition; assay type: biochemical; conditions: for enhancement in potency toward hHDAC8: NF2883 with respect to NF2453, NF2889 with respect to NF2452
T2 sequence (Q9BY41 1-377): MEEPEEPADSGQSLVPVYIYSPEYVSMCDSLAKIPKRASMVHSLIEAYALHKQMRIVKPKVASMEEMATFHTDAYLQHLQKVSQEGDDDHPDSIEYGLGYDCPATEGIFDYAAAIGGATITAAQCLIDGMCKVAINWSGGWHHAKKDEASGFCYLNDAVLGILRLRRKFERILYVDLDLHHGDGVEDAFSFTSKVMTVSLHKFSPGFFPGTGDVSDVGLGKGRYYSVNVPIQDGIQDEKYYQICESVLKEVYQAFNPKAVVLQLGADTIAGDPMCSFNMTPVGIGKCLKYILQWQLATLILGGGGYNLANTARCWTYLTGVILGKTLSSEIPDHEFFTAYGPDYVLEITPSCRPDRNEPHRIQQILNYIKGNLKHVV

[3] = tested on: S. mansoni larvae (schistosomula); test: ATP-based luminescence viability assay on schistosomula; assay type: cell-based, Schistosoma mansoni; conditions: 72 h incubation, normalized to DMSO and gambogic acid 10 μM
Method in brief: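 Schistosomula of a Puerto Rican strain were made by mechanical transformation of cercariae and purified on a Percoll gradient. They were exposed at 150 per well in phenol-red-free DMEM to test compound in DMSO for 72 h at 37 °C, 5% CO2. CellTiterGlo luminescence was read after 30 min. Three independent experiments were run. LD50 came from a variable-slope log(inhibitor) versus normalized response fit.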

[4] = tested on: S. mansoni adult worm pairs; test: Adult worm pairs viability assay; assay type: cell-based, Schistosoma mansoni; conditions: for reduction of adult worm pairs viability: day 7; for adult worm pairs viability: 24 h
Method in brief: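 Five adult worm pairs per sample were held in complete DMEM. Test compound was added once at 10, 20 or 50 μM, with no medium addition or replacement, against a DMSO vehicle control. Worms were scored 0–3 daily under a stereomicroscope for 7 days. The sample score was the sum of worm scores divided by worm number, expressed as percent relative to DMSO. Three experiments were run.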

[5] = target: T1, SmHDAC8; test: Binding to SmHDAC8 by quenching of intrinsic fluorescence
Method in brief: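 Recombinant His6-tagged SmHDAC8 was expressed in E. coli BL21(DE3) and used at 0.125 μM in 50 mM Tris pH 8.0, 150 mM KCl, 100 μM DTT. It was titrated with test compound from 1.6 nM to 125 μM, with 5 min stirred equilibration per addition at 25 °C. Intrinsic fluorescence quenching was read at 340 nm (excitation 280 nm), averaging 4–5 accumulations. Ki came from a quadratic 1:1 binding fit.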

[6] = target: T3, SmHDAC8 WT (Schistosoma mansoni, UniProt A5H660); test: Steady-state enzyme kinetics of SmHDAC8 with fixed inhibitor concentration; assay type: biochemical; conditions: for type of inhibition of SmHDAC8: from steady-state kinetics and IC50 at different substrate concentrations
T3 sequence (A5H660 1-440): T1 sequence (A5H660 1-440)
Method in brief: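 SmHDAC8 (0.425 μM) was preincubated 15 min at 25 °C with DMSO, 5 μM or 1 μM test compound. Timed aliquots were quenched with TSA/trypsin. Initial rates came from product versus time via standard curve and were fitted to Michaelis–Menten. Two to four independent experiments were run.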

[7] = target: T2, hHDAC8; test: Steady-state enzyme kinetics of hHDAC8 with fixed inhibitor concentration; assay type: biochemical; conditions: for type of inhibition of hHDAC8: from steady-state kinetics
Method in brief: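 Commercial recombinant human HDAC8 from the Fluor-de-Lys kit was run with varied Fluor-de-Lys acetylated peptide-AMC substrate. Reactions contained vehicle or a fixed test compound concentration. Steady-state parameters came from Michaelis–Menten nonlinear regression.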

[8] = target: T4, WT SmHDAC8 (Schistosoma mansoni, UniProt A5H660); test: Fluorescence emission spectra of WT SmHDAC8 with inhibitors; assay type: binding; conditions: inhibitor 25 μM, excitation 280 and 298 nm
T4 sequence (A5H660 1-440): T1 sequence (A5H660 1-440)
Method in brief: (§1)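 WT SmHDAC8 or the W198A mutant (made by site-directed mutagenesis and expressed in E. coli) was used at 0.125 μM in 10 mM Tris pH 8.0, 150 mM KCl, 5 mM DTT. Protein was preincubated 15 min at 25 °C with 25 μM test compound, with a DMSO reference and enzyme-free blanks. Emission spectra were recorded after 280 and 298 nm excitation, averaging 4–5 accumulations. Some runs included 2 mM Na/K-tartrate.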

[9] = target: T5, SmHDAC8 W198A mutant (Schistosoma mansoni, UniProt A5H660, W198A); test: Fluorescence emission spectra of SmHDAC8 W198A mutant with inhibitors; assay type: binding; conditions: inhibitor 25 μM, excitation 280 and 298 nm
T5 sequence (A5H660 1-440 W198A): T1 sequence (A5H660 1-440) with W198A
Method in brief: as §1

[10] = tested on: acetylation of lysine residues within histone proteins of S. mansoni adult worm pairs; test: Histone K-acetylation Western blot on adult worm pairs; assay type: cell-based, Schistosoma mansoni
Method in brief: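 Ten adult worm pairs were treated 24 or 72 h with test compound at concentrations taken from viability curves. Positive controls were TSA 1 μM and a reference HDAC inhibitor 20 μM; DMSO was the negative control. Lysis buffer contained 5 mM sodium butyrate. Histone-enriched fractions were run on 15% SDS-PAGE and blotted with anti-acetyl-lysine (1:4000) and anti-α-tubulin (1:5000), with Ponceau calibration. Acetyl-lysine densitometry was normalized to tubulin, then to DMSO.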

SMILES: CN1CCC2(CC1)c1ccccc1N(Cc1ccc(C(=O)NO)s1)C2c1ccc(Cl)cc1 (stereo not drawn) [NF2883, 5-((2-(4-chlorophenyl)-1′-methylspiro[indoline-3,4′-piperidin]-1-yl)methyl)-N-hydroxythiophene-2-carboxamide]
- enhancement in potency toward SmHDAC8 [1]: about 20 fold
- IC50 [2]: 160 ± 20 nM
- enhancement in potency toward hHDAC8 [2]: about 20 fold
- LD50 on schistosomula [3]: 26.2 ± 1.1 µM
- reduction of adult worm pairs viability ([4]; 10 μM): 50%
- reduction of adult worm pairs viability ([4]; 20 μM): almost complete death
- adult worm pairs viability ([4]; 50 μM): immediate loss of viability
- Ki [5]: 130 ± 50 nM

SMILES: O=C(NO)c1ccc(Cn2c3c(c4cc(Br)ccc42)SC(c2ccccc2)C3)s1 (stereo not drawn) [NF2886, 5-((7-Bromo-2-phenyl-2,3-dihydro-4H-thieno[3,2-b]indol-4-yl)methyl)-N-hydroxythiophene-2-carboxamide]
- increase of IC50 with 150 μM substrate versus 50 μM ([1]; SmHDAC8): ~2 fold
- IC50 [2]: 3140 ± 570 nM
- LD50 on schistosomula [3]: ~60 µM and 59.9 ± 4.9 µM
- reduction of adult worm pairs viability ([4]; 10 μM): ineffective
- reduction of adult worm pairs viability ([4]; 20 μM): ~50%
- reduction of adult worm pairs viability ([4]; 50 μM): ~50%
- Ki [5]: 9700 ± 7200 nM
- kcat ([6]; SmHDAC8 with 5 μM NF2886): 0.017 ± 0.003 s⁻¹
- increment of KM versus vehicle ([6]; SmHDAC8 with 5 μM inhibitor): > 3 fold
- type of inhibition of SmHDAC8 [6]: competitive inhibitor
- type of inhibition of hHDAC8 [7]: competitive
- kcat ([7]; hHDAC8 with 5 μM NF2886): 0.012 ± 0.004 s⁻¹
- fluorescence signal of WT SmHDAC8 with respect to control [8]: quenched
- fluorescence signal of SmHDAC8 W198A mutant with respect to control [9]: quenching

SMILES: CN1CCC2(CC1)c1ccccc1N(Cc1ccc(C(=O)NO)s1)C2c1cccc(Cl)c1 (stereo not drawn) [NF2889, 5-((2-(3-Chlorophenyl)-1′-methylspiro[indoline-3,4′-piperidin]-1-yl)methyl)-N-hydroxythiophene-2-carboxamide]
- enhancement in potency toward SmHDAC8 [1]: 6 fold
- IC50 [2]: 1320 ± 70 nM
- enhancement in potency toward hHDAC8 [2]: 2 fold
- LD50 on schistosomula [3]: 26.2 ± 1.6 µM
- reduction of adult worm pairs viability ([4]; 10 μM): 50%
- reduction of adult worm pairs viability ([4]; 20 μM): almost complete death
- adult worm pairs viability ([4]; 50 μM): immediate loss of viability
- increase of lysine acetylation signal versus DMSO ([10]; 5 μM for 72 h): 11 fold
- increase of lysine acetylation signal versus DMSO ([10]; 10 μM for 24 h): 6.5 fold
- Ki [5]: 600 ± 200 nM
- kcat ([6]; SmHDAC8 with 1 μM NF2889): 0.007 ± 0.003 s⁻¹
- type of inhibition of SmHDAC8 [6]: mixed-type inhibition
- type of inhibition of hHDAC8 [7]: competitive
- kcat ([7]; hHDAC8 with 2 μM NF2889): 0.011 ± 0.005 s⁻¹
- fluorescence signal of WT SmHDAC8 with respect to control [8]: quenched
- fluorescence signal of SmHDAC8 W198A mutant with respect to control [9]: no quenching

SMILES: CC(/C=C/C(=O)NO)=C\[C@@H](C)C(=O)c1ccc(N(C)C)cc1 [TSA, Trichostatin A, reference compound]
- increase of K-acetylation to tubulin ratio versus control ([10]; 1 μM, positive control): About 10 fold
